The target of data set [1] is T1, Cytochrome P450 2C8 (Homo sapiens, UniProt P10632).
T1 sequence (P10632 whole entry): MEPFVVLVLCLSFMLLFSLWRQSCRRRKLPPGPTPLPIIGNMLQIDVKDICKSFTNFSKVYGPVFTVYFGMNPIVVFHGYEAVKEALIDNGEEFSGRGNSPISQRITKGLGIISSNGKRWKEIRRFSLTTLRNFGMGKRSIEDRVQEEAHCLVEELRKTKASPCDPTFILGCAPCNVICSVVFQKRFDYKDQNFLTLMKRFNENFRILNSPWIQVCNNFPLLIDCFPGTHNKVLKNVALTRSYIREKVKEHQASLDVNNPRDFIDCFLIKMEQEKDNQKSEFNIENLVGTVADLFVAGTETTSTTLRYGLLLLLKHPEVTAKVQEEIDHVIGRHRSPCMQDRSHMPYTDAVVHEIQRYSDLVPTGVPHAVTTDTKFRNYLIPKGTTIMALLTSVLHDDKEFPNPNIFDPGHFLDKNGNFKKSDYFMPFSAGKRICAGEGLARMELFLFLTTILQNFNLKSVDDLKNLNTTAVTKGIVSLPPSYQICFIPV
Briefly: Inhibition of CYP2C8 (unknown origin). In kind it is ADME.

Data set [2] is described as follows: Clearance in Wistar rat at 0.2 mg/kg, iv. In kind it is ADME, organism-based. Further details: dose 0.2 mg/kg, route intravenous. The conditions noted are these: in vivo. The procedure, abridged:
(§1)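 Male Wistar rats (n = 6) received cassette dosing, either iv bolus at 0.2 mg/kg or oral gavage at 0.5 mg/kg per compound, in DMSO/PEG 200/water. Plasma levels were measured by UPLC–MS/MS.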

A short description of data set [3]: cells. The conditions noted are these: Homo sapiens, RKO-F1522, 24 h.
The nature of data set [4]: AUC in Wistar rat at 0.5 mg/kg, po. Further details: dose 0.5 mg/kg, route oral. In kind it is ADME, organism-based. The following applies: plasma. Summed up:
as §1

Data set [5] in a line: AUC in Wistar rat at 0.2 mg/kg, iv. The class given is ADME, organism-based. Further details: dose 0.2 mg/kg, route intravenous. The following applies: plasma. The procedure, abridged: as §1
For data set [6], the target named is T2, Poly [ADP-ribose] polymerase tankyrase-2 (Homo sapiens, UniProt Q9H2K2).
T2 sequence (Q9H2K2 whole entry): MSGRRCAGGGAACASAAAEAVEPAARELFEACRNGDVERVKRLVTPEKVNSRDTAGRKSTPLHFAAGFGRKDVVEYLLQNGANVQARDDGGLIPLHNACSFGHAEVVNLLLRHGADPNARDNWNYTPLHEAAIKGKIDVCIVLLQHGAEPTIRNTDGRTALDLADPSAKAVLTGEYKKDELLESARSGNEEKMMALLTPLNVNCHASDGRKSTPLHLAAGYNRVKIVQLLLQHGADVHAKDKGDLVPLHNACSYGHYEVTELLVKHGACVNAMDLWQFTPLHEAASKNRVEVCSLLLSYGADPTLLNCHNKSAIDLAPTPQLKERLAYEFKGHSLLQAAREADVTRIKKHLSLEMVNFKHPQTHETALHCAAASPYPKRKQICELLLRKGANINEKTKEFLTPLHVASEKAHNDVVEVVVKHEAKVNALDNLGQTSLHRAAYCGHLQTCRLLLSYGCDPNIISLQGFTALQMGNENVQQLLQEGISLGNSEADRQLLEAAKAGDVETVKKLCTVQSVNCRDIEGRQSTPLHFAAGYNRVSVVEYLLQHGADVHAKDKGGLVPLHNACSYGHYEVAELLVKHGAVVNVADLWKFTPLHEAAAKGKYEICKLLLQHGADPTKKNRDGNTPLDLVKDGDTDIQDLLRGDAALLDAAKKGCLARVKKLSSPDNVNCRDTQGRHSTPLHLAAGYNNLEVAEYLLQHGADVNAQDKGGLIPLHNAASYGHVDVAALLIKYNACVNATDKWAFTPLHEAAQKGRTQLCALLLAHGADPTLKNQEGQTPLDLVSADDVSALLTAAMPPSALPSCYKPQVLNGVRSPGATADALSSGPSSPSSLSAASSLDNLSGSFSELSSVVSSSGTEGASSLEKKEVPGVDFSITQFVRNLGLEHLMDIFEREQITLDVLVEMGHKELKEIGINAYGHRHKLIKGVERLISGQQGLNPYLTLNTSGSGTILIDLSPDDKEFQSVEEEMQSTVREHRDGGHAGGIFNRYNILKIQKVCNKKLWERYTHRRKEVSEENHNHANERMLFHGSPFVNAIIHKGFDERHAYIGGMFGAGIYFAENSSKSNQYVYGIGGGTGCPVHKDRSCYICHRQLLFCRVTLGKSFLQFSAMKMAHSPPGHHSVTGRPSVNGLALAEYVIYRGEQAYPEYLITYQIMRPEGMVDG
Briefly: Inhibition of GST-tagged TNKS2 (873 to 1166 aa) (unknown origin) after 90 mins by HTRF assay.

Data set [7] in a line: Drug uptake in tumor of human COLO205-F1756 clone 4 cells harboring APC mutant xenografted CrTac:NCr-Foxn1nu mouse at 70 mg/kg, po bid for 9 days measured after 2 to 6 hrs. In kind it is ADME, organism-based, COLO 205. Also on record: dose 70 mg/kg, route oral. The following applies: in vivo. The procedure, abridged:
(§2)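 In COLO205-F1756 clone 4 xenograft-bearing nude mice dosed orally at 70 mg/kg bid, cardiac blood and tumours were taken 2 and 6 h after the final dose. Tumours were homogenized in 3 v/w PBS, methanol-extracted with internal standard, and total levels were measured by UPLC–MS/MS (MRM, positive ion).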
Background: A xenograft is tissue or cells of one species grown in another, often human tumour cells in immunodeficient mice.

The nature of data set [8]: in vivo. The conditions noted are these: Wistar, rat, iv, 0.2 mg/kg.
Data set [9] is described as follows: Volume of distribution at steady state in Wistar rat at 0.2 mg/kg, iv. The class given is ADME, organism-based. Further details: dose 0.2 mg/kg, route intravenous. The conditions noted are these: in vivo, read-out: Vdss. Summed up:
as §1

The target in data set [10] is Cytochrome P450 2C9 (Homo sapiens, UniProt P11712). Nature of the data set: Inhibition of CYP2C9 (unknown origin). In kind it is ADME. The following applies: human.
Sequence of Cytochrome P450 2C9 (P11712 whole entry): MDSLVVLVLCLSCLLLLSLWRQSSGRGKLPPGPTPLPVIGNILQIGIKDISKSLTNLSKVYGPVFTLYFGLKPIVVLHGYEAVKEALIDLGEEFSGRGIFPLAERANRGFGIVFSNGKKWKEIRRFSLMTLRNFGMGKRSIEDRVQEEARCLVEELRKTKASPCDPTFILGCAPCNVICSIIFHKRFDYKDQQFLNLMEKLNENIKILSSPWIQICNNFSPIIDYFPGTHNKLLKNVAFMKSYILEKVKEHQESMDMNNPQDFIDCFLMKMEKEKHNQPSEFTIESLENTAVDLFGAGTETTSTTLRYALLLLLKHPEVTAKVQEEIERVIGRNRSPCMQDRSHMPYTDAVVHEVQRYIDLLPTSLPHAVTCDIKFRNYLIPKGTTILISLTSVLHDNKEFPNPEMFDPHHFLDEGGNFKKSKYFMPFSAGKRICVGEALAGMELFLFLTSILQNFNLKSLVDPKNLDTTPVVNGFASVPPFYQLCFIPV
Data set [11] in a line: Tmax in Wistar rat at 0.5 mg/kg, po. In kind it is ADME, organism-based. Also on record: dose 0.5 mg/kg, route oral. The conditions noted are these: in vivo. The procedure, abridged: as §1
The test system of data set [12] is Plasma. Nature of the data set: Drug uptake in plasma of human COLO205-F1756 clone 4 cells harboring APC mutant xenografted CrTac:NCr-Foxn1nu mouse at 70 mg/kg, po bid for 9 days measured after 2 to 6 hrs. In kind it is ADME, organism-based, COLO 205. Further details: dose 70 mg/kg, route oral. The conditions noted are these: in vivo. The procedure, abridged: as §2

Data set [13] in a line: Antitumor activity against human COLO205-F1756 clone 4 cells harboring APC mutant xenografted in CrTac:NCr-Foxn1nu mouse assessed as reduction in flux normalized to tumor weight at 70 mg/kg, po bid for 9 days relative to control. In kind it is functional, COLO 205. Also on record: scale not given: the % may be the effect or the level left. Summed up: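 Female athymic nude mice were implanted sc in the flank with 3 million COLO205-F1756 clone 4 cells. At about 100 mm3, groups of n = 8 were gavaged at 70 mg/kg bid or with vehicle (10% DMSO, 5% Tween 20 in saline). Luminescent flux was imaged after sc D-luciferin 2 and 6 h post final dose, then tumours were excised and weighed. Mann–Whitney U test.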

Usually clearance stands for a measure of how efficiently the substance is removed, as volume per time. As usually defined, the IC50 is the concentration that gives 50% inhibition. One may read the AUC as the area under the concentration-time curve, a measure of exposure. One may read the half-life as the time needed for the level to fall by half in the phase considered. By Tmax is commonly meant the time at which the peak concentration occurs. For `Cn1cc(-c2ccc(-c3cncc(Cl)c3N3CCC4(CCNC4=O)CC3)cc2)cn1`, the “inhibition (INH)” value in data set [1] and in [10] was “Not Active” in each case. Moreover, in [2], the clearance was 26 mL/min/kg. The half-maximal inhibitory concentration (IC50) in data set [3] is above 10 µM; in [6] it was 15 µM. Moreover, the AUC came to 288 ng·h/mL in data set [4] and 130 ng·h/mL in [5]. Further, the Drug uptake result in data set [7] and in [12] was “Active” in each case. This molecule also showed a half-life in data set [8] of 58.2 min. Besides, the Vd in [9] was 1.8 L/kg. Besides, in data set [11], the Tmax turned out to be 15 min. Further, the Activity in data set [13] came out at 80%.

The record behind these values is ChEMBL document CHEMBL3407438, “Discovery of potent, orally bioavailable, small-molecule inhibitors of WNT signaling from a cell-based pathway screen” (J Med Chem, 2015).
